Compound activity as filed in PubChem.
INS-1E GSIS act: GLuc luminescence reporter in INS-1E cells, primary screen for activators of glucose-dependent secretion of insulin; INS-1E GLuc reporter insulin secretion, 2-3 h; activation, % at 16.6 µM; 370,000 compounds, 0.61% hits; AID 743287;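 active means lowest replicate activation of at least 40%, so every replicate reaches that level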;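 further: 0% = median of neutral control wells and 100% = median of IBMX positive control wells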
PDI inh: inhibitors of human protein disulfide isomerase | P07237 | PDI insulin aggregation turbidity, A650, 90 min | inhibition, % at 10 µM | 350,000 compounds, 0.052% hits | AID 588391;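 active means mean inhibition across replicates of 30% or more, whatever share of single replicates reach that level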
HIV Env fusion: HIV envelope-mediated fusion inhibition; HeLa-JRFL Env/CEM21 cell fusion, luciferase; inhibition, % at 12.3 µM; 360,000 compounds, 1.1% hits; AID 651610;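 active means mean replicate inhibition score of at least 50 and every replicate individually at or above 50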;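 further: 0% = plate neutral controls and 100% = maraviroc near 300 nM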
FN deposit inh: fibronectin deposition inhibition; AH1F fibroblasts, Alexa488-fibronectin deposition fluorescence, overnight; inhibition, % at 12.6 µM; 350,000 compounds, 0.086% hits; AID 743247;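 active means mean inhibition across replicates of 30% or more, regardless of how many single replicates reach that level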;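 further: positive control wells lacked labelled fibronectin entirely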
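test system = AH1F fibroblasts assembling fluorescent fibronectin matrix | quantity = 10000 AH1F cells per well | buffer or medium = DMEM plus 2% serum, read in PBS | doses = single dose, pinned | incubation = 1 h cell attachment, overnight exposure to compound and label | detection = fluorescence at 485 nm excitation, 525 nm emission | read-out basis = inhibition from reduced deposited-fibronectin fluorescence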
ERp5 inh: inhibitors of human ERp5; Q15084; inhibition, % at 9.99 µM; ERp5 insulin aggregation, absorbance 650 nm, 90 min; 350,000 compounds, 0.05% hits;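 active means mean replicate inhibition above about 25%, with every replicate also reaching it, limit read from the data, passing the limit was not always enough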
Target sequence (Q15084 whole entry, looked up): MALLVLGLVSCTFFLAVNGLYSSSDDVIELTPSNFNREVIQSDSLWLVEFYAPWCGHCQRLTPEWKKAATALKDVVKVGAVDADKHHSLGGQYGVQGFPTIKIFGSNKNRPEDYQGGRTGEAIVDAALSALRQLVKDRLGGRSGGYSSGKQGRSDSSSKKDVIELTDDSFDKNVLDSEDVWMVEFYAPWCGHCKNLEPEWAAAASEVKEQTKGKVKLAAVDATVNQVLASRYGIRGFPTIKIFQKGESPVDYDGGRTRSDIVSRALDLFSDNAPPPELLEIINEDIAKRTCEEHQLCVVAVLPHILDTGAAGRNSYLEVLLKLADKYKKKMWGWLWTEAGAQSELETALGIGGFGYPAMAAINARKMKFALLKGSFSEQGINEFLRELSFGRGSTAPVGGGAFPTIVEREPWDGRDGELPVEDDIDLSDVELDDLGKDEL
Active calls of the source: *; . = not tested or not shown; [ ] = dose if it differs, or a comment. Sampled rows, rich in hits. Any-hit rate of the full collection: about 1.4%.

SMILES	INS-1E GSIS act	PDI inh	HIV Env fusion	FN deposit inh	ERp5 inh
Cc1cccc(Nc2nc(-c3c(C)nc4ccccn34)cs2)c1	.	1	92*	-3	.
O=C(Nc1ccc(C(=O)N2CCCC2)cc1)c1cccc(C(F)(F)F)c1	48*	-5	-3	13	8
N#CCCn1c2ccccc2c2nc3ccccc3nc21	41*	6	.	.	.
COC(=O)[C@]12CCCCC=C1N(Cc1ccccc1)C(=O)[C@H](CC(=O)NCc1ccc(OC)c(OC)c1)C2	-10	.	-22	.	-2
O=c1c(O)c(-c2ccc(O)cc2)oc2cc(O)cc(O)c12	11	.	.	.	-1
COc1cccc(-c2ccc3c(c2)[C@@H]2[C@@H](CCN2S(=O)(=O)c2cccc(OC)c2)[C@@H](CO)N3)c1	-4	.	.	38*	4
CCOC(=O)c1ccc(NC(=O)c2ccccc2[N+](=O)[O-])cc1	8	-2	-8	-2	.
C[C@@H]1CN([C@@H](C)CO)S(=O)(=O)c2ccc(-c3ccc(C#N)cc3)cc2O[C@H]1CN(C)C	19	.	-4[16.7 µM]	.	-10
Nc1ccc(C(=O)OCc2csc(-c3ccccc3)n2)cc1[N+](=O)[O-]	46*	-8	-34	-18	.
O=C(C[C@@H]1C=C[C@H](NS(=O)(=O)c2ccc(F)cc2)[C@@H](CO)O1)NCc1ccc(Cl)c(Cl)c1	-22	.	20[16.7 µM]	.	0
CCn1nnc(NC(=O)c2sc3ccccc3c2Cl)n1	43*	5	.	.	.
CCCCOc1ccc(-c2nnn(CC(=O)c3c[nH]c4ccccc34)n2)cc1	94*	-4	-5	-5	.
C[C@@H]1CN([C@@H](C)CO)C(=O)c2cc(NC(=O)Cc3ccccc3)ccc2O[C@@H](C)CCCCO[C@@H]1CN(C)Cc1ccc(C(F)(F)F)cc1	-16	.	31[16.7 µM]	.	-1
OC(c1ccccc1)(c1ccccc1)C1CCN(CCCOc2ccc(-c3ccncc3)cc2)CC1	-30	.	1	-5	-2
Cc1noc(C)c1NC(=O)N(C)C[C@H]1OCCCC[C@H](C)Oc2ccc(NS(=O)(=O)c3ccc(F)cc3)cc2C(=O)N([C@H](C)CO)C[C@@H]1C	-5	.	5[16.7 µM]	-15	-5
O=C(Cc1ccccc1)Nc1cccc(N2C(=O)C=CC2=O)c1	59*	-2	12	16	7
C[C@@H]1CN([C@@H](C)CO)C(=O)c2cc(NC(=O)Cc3ccccc3)ccc2O[C@@H](C)CCCCO[C@H]1CN(C)Cc1ccc(C(F)(F)F)cc1	-18	.	64*[16.7 µM]	.	.
Cc1cc(Br)c(OCc2ccc(C(=O)N/N=C/c3ccc[nH]3)cc2)c(Br)c1	0	6	91*	1	0
Fc1ccc(C2C3=C(Nc4ncnn42)c2ccccc2OC3c2ccncc2)cc1 (stereo not given)	.	-17	30	-3	.
CCOc1ccc(CCNC(=O)COC(=O)c2cccc(N(C)C)c2)cc1OCC	52*	8	-112	-1	3
COc1ccc(C(C(=O)NC(C)(C)C)n2c(=O)c(-c3cc4ccccc4[nH]3)nc3ccccc32)cc1 (stereo not given)	12	.	11	6	-1
CC(NC(=O)Cc1cccs1)C(c1cccs1)N1CCN(c2ccccc2F)CC1 (stereo not given)	-3	-3	62*	-2	.
Cc1ccccc1S(=O)(=O)N1C[C@H](O)COC[C@@H]2O[C@@H](CC(=O)N3CCOCC3)CC[C@H]21	0	.	.	-9	1
Cc1cc(C)c(S(=O)(=O)Nc2ccccn2)c(C)c1	1	-5	7	2	2
O=C(C[C@H]1CC[C@@H](NC(=O)c2cccc(F)c2)[C@H](CO)O1)NCc1ccc(Oc2ccccc2)cc1	3	.	69*[16.7 µM]	.	2
COC(=O)C[C@@H]1C[C@@H]2c3cc(NC(=O)Cc4ccncc4)ccc3O[C@@H]2[C@H](CO)O1	-1	.	-8[16.7 µM]	-29	36*
O=S(=O)(c1cccc(F)c1)N1CC[C@H]2[C@H](CO)Nc3ccc(-c4cccc(F)c4)cc3[C@H]21	-2	.	.	36*	.
COc1ccc(-c2ccc(SCc3cccnc3)nn2)cc1OC	47*	-3	-4	3	3
C[C@@H]1CN([C@H](C)CO)C(=O)c2cc(NC(=O)CCCN(C)C)ccc2O[C@@H](C)CCCCO[C@@H]1CN(C)CC1CCCCC1	0	.	-6[16.7 µM]	.	1
NC(c1csc(NC(=O)Nc2cccc(Cl)c2)n1)c1ccccc1Cl (stereo not given)	-28	0	76*	7	8
